Active and inactive are the calls of the source. The calls are words filed in the database; no cut-off is given here.
Tests used:
[1] = test system: Saccharomyces cerevisiae; experiment: Inhibition of Saccharomyces cerevisiae alpha-D-glucosidase at 1 mg/ml after 10 to 20 mins
Summary of the method: (§1)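 Enzyme was pre-incubated with test solution at 1 mg/ml, or dH2O for controls, for 10–20 min at 27 °C. Substrate was added and incubation continued for the same time at 27 °C. The reaction was stopped with glycine solution and read at 405 nm. Each sample and control ran in three wells at the enzyme's optimal pH. Values are % inhibition.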

[2] = test system: Geobacillus stearothermophilus; experiment: Inhibition of Bacillus stearothermophilus alpha-D-glucosidase at 1 mg/ml after 10 to 20 mins; summary of the method: as §1
[3] = test system: Oryza sativa; experiment: Inhibition of rice alpha-D-glucosidase at 1 mg/ml after 10 to 20 mins; summary of the method: as §1
[4] = test system: Prunus; experiment: Inhibition of almond beta-D-glucosidase at 1 mg/ml after 10 to 20 mins; summary of the method: as §1
[5] = test system: Canavalia ensiformis; experiment: Inhibition of jack bean alpha-D-mannosidase at 1 mg/ml after 10 to 20 mins; summary of the method: as §1
[6] = test system: Cellulomonas fimi; experiment: Inhibition of Cellulomonas fimi beta-D-mannosidase at 1 mg/ml after 10 to 20 mins; summary of the method: as §1
[7] = species: Bos taurus; experiment: Inhibition of bovine kidney N-acetyl-beta-D-glucosaminidase at 1 mg/ml after 10 to 20 mins; summary of the method: as §1
[8] = molecular target: Alpha-galactosidase (Coffea arabica) (UniProt Q42656); experiment: Inhibition of green coffee beans alpha-D-galactosidase at 1 mg/ml after 10 to 20 mins; summary of the method: as §1
Alpha-galactosidase (Coffea arabica), sequence (Q42656 16-378 limits assumed): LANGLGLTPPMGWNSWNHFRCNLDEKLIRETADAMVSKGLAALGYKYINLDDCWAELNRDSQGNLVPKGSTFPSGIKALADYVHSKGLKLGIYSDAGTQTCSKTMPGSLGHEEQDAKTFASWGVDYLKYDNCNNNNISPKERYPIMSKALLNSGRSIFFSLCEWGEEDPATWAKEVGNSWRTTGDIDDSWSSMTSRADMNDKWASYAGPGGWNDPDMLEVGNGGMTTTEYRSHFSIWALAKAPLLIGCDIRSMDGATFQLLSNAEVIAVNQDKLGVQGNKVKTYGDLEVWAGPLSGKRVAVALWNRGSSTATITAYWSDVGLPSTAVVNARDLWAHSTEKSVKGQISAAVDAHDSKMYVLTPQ

[9] = molecular target: T1, Beta-galactosidase (Bos taurus) (UniProt Q58D55); experiment: Inhibition of bovine kidney beta-D-galactosidase at 1 mg/ml after 10 to 20 mins; summary of the method: as §1
T1 sequence (whole entry): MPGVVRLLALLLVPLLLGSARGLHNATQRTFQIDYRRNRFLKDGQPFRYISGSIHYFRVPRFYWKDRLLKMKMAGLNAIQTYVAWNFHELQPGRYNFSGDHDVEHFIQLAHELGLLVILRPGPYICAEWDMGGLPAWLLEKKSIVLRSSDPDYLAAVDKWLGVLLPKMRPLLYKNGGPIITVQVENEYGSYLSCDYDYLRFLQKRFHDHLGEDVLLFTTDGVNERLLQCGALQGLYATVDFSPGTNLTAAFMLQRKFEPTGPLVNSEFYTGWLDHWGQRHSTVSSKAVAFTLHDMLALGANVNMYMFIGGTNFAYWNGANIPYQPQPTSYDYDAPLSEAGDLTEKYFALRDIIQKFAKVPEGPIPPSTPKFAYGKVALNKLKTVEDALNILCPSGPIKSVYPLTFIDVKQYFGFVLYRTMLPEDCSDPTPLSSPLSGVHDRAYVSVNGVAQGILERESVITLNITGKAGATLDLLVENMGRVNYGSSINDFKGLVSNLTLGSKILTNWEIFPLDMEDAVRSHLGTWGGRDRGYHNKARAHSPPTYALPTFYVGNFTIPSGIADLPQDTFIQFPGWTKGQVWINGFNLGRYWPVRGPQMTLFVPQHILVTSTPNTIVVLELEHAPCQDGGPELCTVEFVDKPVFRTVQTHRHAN

[10] = test system: Penicillium decumbens; experiment: Inhibition of Penicillium decumbens naringinase at 1 mg/ml after 10 to 20 mins; summary of the method: as §1
[11] = molecular target: T2, Beta-galactosidase (Bos taurus, UniProt Q58D55); experiment: Inhibition of bovine kidney beta-D-galactosidase after 10 to 20 mins
T2 sequence (Q58D55 whole entry): T1 sequence (whole entry)
Summary of the method: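 Bovine kidney β-D-galactosidase was pre-incubated with test solution, or dH2O for controls, for 10–20 min at 27 °C. Substrate was added for a further 10–20 min at 27 °C, then glycine solution, and absorbance at 405 nm. Wells were run in triplicate. Ki and inhibition mode came from Lineweaver–Burk double-reciprocal slopes.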

With `CO[C@H]1O[C@H](CO)CNC[C@H]1O` the inhibition [1] was “inactive”, the inhibition [2] was 8% and the inhibition [3] was “inactive”. The inhibition [4] was “inactive”, the inhibition [5] was “inactive” and the inhibition [6] was “inactive”. The inhibition [7] was 9%, the inhibition [8] was 6% and the inhibition [9] was 16%. For the same compound, the inhibition [10] was “inactive”.

`CO[C@@H]1CN(O)C[C@@H](CO)O1` was tested, and the inhibition [1] was 58%, the inhibition [2] was “inactive” and the inhibition [3] was 29%. For the same compound, the inhibition [4] was “inactive”, the inhibition [5] was “inactive” and the inhibition [6] was “inactive”. For the same compound, the inhibition [7] was 72%, the inhibition [8] was “inactive” and the inhibition [9] was 82%. For the same compound, the inhibition [10] was “inactive”, the IC50 [11] was 30.6 µM and the Ki [11] was 20.2 µM.

`CO[C@H]1O[C@H](CO)CN(O)C[C@H]1O` was tested, and the inhibition [1] was “inactive”, the inhibition [2] was “inactive” and the inhibition [3] was “inactive”. The inhibition [4] was “inactive”, the inhibition [5] was “inactive” and the inhibition [6] was “inactive”. The inhibition [8] was “inactive”, the inhibition [9] was “inactive” and the inhibition [10] was “inactive”.

For `COC(=O)C(Cc1ccc(O)cc1)N1C[C@@H](CO)O[C@H](OC)C1` (stereo partly drawn), the inhibition [1] was “inactive”, the inhibition [2] was “inactive” and the inhibition [3] was “inactive”. For the same compound, the inhibition [4] was “inactive”, the inhibition [6] was “inactive” and the inhibition [7] was “inactive”. For the same compound, the inhibition [8] was “inactive”, the inhibition [9] was 12% and the inhibition [10] was “inactive”.

With `COC(=O)C(C)N1C[C@@H](CO)O[C@H](OC)[C@H](O)C1` (stereo partly drawn) the inhibition [1] was “inactive”, the inhibition [2] was “inactive” and the inhibition [3] was “inactive”. For the same compound, the inhibition [4] was “inactive”, the inhibition [5] was “inactive” and the inhibition [6] was “inactive”. The inhibition [7] was “inactive”, the inhibition [8] was “inactive” and the inhibition [9] was “inactive”. The inhibition [10] was “inactive”.

In the case of `COC(=O)CN1C[C@@H](CO)O[C@H](OC)[C@H](O)C1`, the inhibition [1] is reported as “inactive”, the inhibition [2] is reported as “inactive” and the inhibition [3] is reported as “inactive”. For the same compound, the inhibition [4] was “inactive”, the inhibition [5] was “inactive” and the inhibition [6] was “inactive”. For the same compound, the inhibition [8] was “inactive”, the inhibition [9] was “inactive” and the inhibition [10] was “inactive”.

For `CO[C@@H]1CNC[C@@H](CO)O1`, the inhibition [1] was “inactive”, the inhibition [2] was “inactive” and the inhibition [3] was “inactive”. The inhibition [4] was 4%, the inhibition [5] was “inactive” and the inhibition [6] was 5%. For the same compound, the inhibition [7] was 10%, the inhibition [8] was “inactive” and the inhibition [9] was 27%. It also gave an inhibition [10] of 9%.

With `CCCCN1C[C@@H](CO)O[C@H](OC)[C@H](O)C1` the inhibition [1] was 8%, the inhibition [2] was “inactive” and the inhibition [3] was “inactive”. For the same compound, the inhibition [4] was “inactive”, the inhibition [5] was “inactive” and the inhibition [6] was “inactive”. The inhibition [7] was 32%, the inhibition [8] was “inactive” and the inhibition [9] was 23%. For the same compound, the inhibition [10] was “inactive”.

With `CO[C@H]1O[C@H](CO)CN(Cc2ccccc2)C[C@H]1O` the inhibition [1] was “inactive”, the inhibition [2] was “inactive” and the inhibition [3] was “inactive”. The inhibition [4] was “inactive”, the inhibition [5] was “inactive” and the inhibition [6] was “inactive”. The inhibition [8] was “inactive”, the inhibition [9] was “inactive” and the inhibition [10] was “inactive”.

For `CCCN1C[C@@H](CO)O[C@H](OC)C1`, the inhibition [1] was 8%, the inhibition [2] was 9% and the inhibition [3] was “inactive”. For the same compound, the inhibition [4] was “inactive”, the inhibition [5] was “inactive” and the inhibition [6] was “inactive”. The inhibition [7] was “inactive”, the inhibition [8] was “inactive” and the inhibition [9] was 54%. The inhibition [10] was 9% and the IC50 [11] was 75.5 µM.

For `COC(=O)CN1C[C@@H](CO)O[C@H](OC)C1`, the inhibition [1] was “inactive”, the inhibition [2] was “inactive” and the inhibition [3] was “inactive”. The inhibition [4] was “inactive”, the inhibition [5] was “inactive” and the inhibition [6] was “inactive”. For the same compound, the inhibition [7] was “inactive”, the inhibition [8] was “inactive” and the inhibition [9] was 36%. The inhibition [10] was “inactive”.

In the case of `COC(=O)C(Cc1ccccc1)N1C[C@@H](CO)O[C@H](OC)C1` (stereo partly drawn), the inhibition [1] is reported as “inactive”, the inhibition [2] is reported as “inactive” and the inhibition [3] is reported as “inactive”. The inhibition [4] was “inactive”, the inhibition [6] was “inactive” and the inhibition [7] was “inactive”. For the same compound, the inhibition [8] was “inactive”, the inhibition [9] was 5% and the inhibition [10] was “inactive”.

For `CCCCCCCCN1C[C@@H](CO)O[C@H](OC)[C@H](O)C1`, the inhibition [1] was “inactive”, the inhibition [2] was “inactive” and the inhibition [3] was “inactive”. The inhibition [4] was “inactive”, the inhibition [5] was “inactive” and the inhibition [6] was “inactive”. The inhibition [8] was “inactive”, the inhibition [9] was “inactive” and the inhibition [10] was “inactive”.

In the case of `COC(=O)C(Cc1ccc(O)cc1)N1C[C@@H](CO)O[C@H](OC)[C@H](O)C1` (stereo partly drawn), the inhibition [1] is reported as “inactive”, the inhibition [2] is reported as “inactive” and the inhibition [3] is reported as “inactive”. The inhibition [4] was “inactive”, the inhibition [5] was “inactive” and the inhibition [6] was “inactive”. For the same compound, the inhibition [7] was “inactive”, the inhibition [8] was “inactive” and the inhibition [9] was “inactive”. The inhibition [10] was “inactive”.

For `CCCCN1C[C@@H](CO)O[C@H](OC)C1`, the inhibition [1] was “inactive”, the inhibition [2] was “inactive” and the inhibition [3] was “inactive”. For the same compound, the inhibition [4] was “inactive”, the inhibition [5] was “inactive” and the inhibition [6] was “inactive”. The inhibition [7] was 8%, the inhibition [8] was “inactive” and the inhibition [9] was 45%. The inhibition [10] was 7% and the IC50 [11] was 70.3 µM.

With `COC(=O)C(Cc1ccccc1)N1C[C@@H](CO)O[C@H](OC)[C@H](O)C1` (stereo partly drawn) the inhibition [1] was “inactive”, the inhibition [2] was “inactive” and the inhibition [3] was “inactive”. For the same compound, the inhibition [4] was “inactive”, the inhibition [5] was “inactive” and the inhibition [6] was “inactive”. For the same compound, the inhibition [7] was “inactive”, the inhibition [8] was “inactive” and the inhibition [9] was “inactive”. For the same compound, the inhibition [10] was “inactive”.

For `CCCCCCCCN1C[C@@H](CO)O[C@H](OC)C1`, the inhibition [1] was “inactive”, the inhibition [2] was “inactive” and the inhibition [3] was “inactive”. For the same compound, the inhibition [4] was “inactive”, the inhibition [5] was “inactive” and the inhibition [6] was 6%. The inhibition [7] was “inactive”, the inhibition [8] was “inactive” and the inhibition [9] was 51%. The inhibition [10] was “inactive” and the IC50 [11] was 55.1 µM.

`CO[C@H]1O[C@H](CN2C[C@@H](CO)O[C@H](OC)[C@H](O)C2)[C@@H](OCc2ccccc2)[C@H](OCc2ccccc2)[C@H]1OCc1ccccc1` was tested, and the inhibition [1] was “inactive”, the inhibition [2] was “inactive” and the inhibition [3] was “inactive”. For the same compound, the inhibition [4] was “inactive”, the inhibition [5] was “inactive” and the inhibition [6] was “inactive”. For the same compound, the inhibition [7] was “inactive”, the inhibition [8] was “inactive” and the inhibition [9] was “inactive”. The inhibition [10] was “inactive”.

`CCCN1C[C@@H](CO)O[C@H](OC)[C@H](O)C1` was tested, and the inhibition [1] was 10%, the inhibition [2] was “inactive” and the inhibition [3] was “inactive”. For the same compound, the inhibition [4] was “inactive”, the inhibition [5] was “inactive” and the inhibition [6] was “inactive”. The inhibition [7] was 25%, the inhibition [8] was “inactive” and the inhibition [9] was 32%. For the same compound, the inhibition [10] was “inactive”.

For `COC(=O)C(C)N1C[C@@H](CO)O[C@H](OC)C1` (stereo partly drawn), the inhibition [1] was “inactive”, the inhibition [2] was “inactive” and the inhibition [3] was “inactive”. For the same compound, the inhibition [4] was “inactive”, the inhibition [6] was “inactive” and the inhibition [7] was “inactive”. For the same compound, the inhibition [8] was “inactive”, the inhibition [9] was 14% and the inhibition [10] was “inactive”.

With `CO[C@@H]1CN(C[C@H]2O[C@H](OC)[C@H](O)[C@@H](O)[C@@H]2O)C[C@@H](CO)O1` the inhibition [1] was 77%, the inhibition [2] was 66% and the inhibition [3] was “inactive”. The inhibition [4] was 28%, the inhibition [5] was “inactive” and the inhibition [6] was 33%. It also gave an inhibition [7] of 11%, an inhibition [8] of 31% and an inhibition [9] of 50%. For the same compound, the inhibition [10] was 11%.

From ChEMBL document CHEMBL1821567, “Synthesis and glycosidase inhibitory profiles of functionalised morpholines and oxazepanes” (Bioorg Med Chem, 2011)
